Results as given in ChEMBL document CHEMBL1157765, “Synthesis of DOTA-conjugated multimeric [Tyr3]octreotide peptides via a combination of Cu(I)-catalyzed "click" cycloaddition and thio acid/sulfonyl azide "sulfo-click" amidation and their in vivo evaluation” (J Med Chem, 2010).
Values belong to the compound of their own block, whether it stands above or below them.

What was measured:
Blood [1] = experiment: Biodistribution in blood of BALB/c mouse bearing rat AR42J cells at 0.37 MBq, iv after 24 hrs; type: ADME, organism-based, AR-42J; conditions: in vivo
Procedure, shortened: (§1)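 AR42J tumor grown in right flank of male BALB/c nude mice (20-25 g, 6-8 weeks) by sc injection of 5 × 10⁶ cells; used after ~2 weeks at 4-6 mm diameter. Groups of five received 0.37 MBq (0.1 μg) ¹¹¹In-DOTA conjugate iv via tail vein (labeled in 0.25 M NH₄OAc pH 5.5, 95 °C, 15 min). Tissues dissected at 2, 6 or 24 h, weighed, γ-counted against 1% injected-activity standards; %ID/g, mean ± SD.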

Liver [2] = experiment: Biodistribution in liver of BALB/c mouse bearing rat AR42J cells at 0.37 MBq, iv after 6 hrs; type: ADME, organism-based, AR-42J; conditions: in vivo; procedure, shortened: as §1
Pancreas [3] = experiment: Biodistribution in pancreas of BALB/c mouse bearing rat AR42J cells at 0.37 MBq, iv after 24 hrs; type: ADME, organism-based, AR-42J; conditions: in vivo; procedure, shortened: as §1
[4] = Biodistribution in tumor of BALB/c mouse bearing rat AR42J cells at 0.37 MBq, iv after 24 hrs; type: ADME, organism-based, Neoplasm, AR-42J; conditions: in vivo; procedure, shortened: as §1
Kidney [5] = experiment: Biodistribution in kidney of BALB/c mouse bearing rat AR42J cells at 0.37 MBq, iv after 6 hrs; type: ADME, organism-based, AR-42J; conditions: in vivo; procedure, shortened: as §1
Pancreas [6] = experiment: Biodistribution in pancreas of BALB/c mouse bearing rat AR42J cells at 0.37 MBq, iv after 2 hrs; type: ADME, organism-based, AR-42J; conditions: in vivo; procedure, shortened: as §1
[7] = Biodistribution in adrenal gland of BALB/c mouse bearing rat AR42J cells at 0.37 MBq, iv after 2 hrs under cold condition; type: ADME, organism-based, AR-42J; conditions: in vivo
Procedure, shortened: (§2)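 Receptor block: groups of three AR42J tumor-bearing male BALB/c nude mice co-injected iv via tail vein with 0.37 MBq (0.1 μg) ¹¹¹In-DOTA conjugate plus 50 μg octreotide. Killed by CO₂/O₂ at 2 h; blood, tumor and tissues dissected, weighed and γ-counted against 1% injected-activity standards; %ID/g reported as mean ± SD.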

[8] = Biodistribution in tumor of BALB/c mouse bearing rat AR42J cells at 0.37 MBq, iv after 6 hrs; type: ADME, organism-based, Neoplasm, AR-42J; conditions: in vivo; procedure, shortened: as §1
Blood [9] = experiment: Biodistribution in blood of BALB/c mouse bearing rat AR42J cells at 0.37 MBq, iv after 6 hrs; type: ADME, organism-based, AR-42J; conditions: in vivo; procedure, shortened: as §1
[10] = Biodistribution in adrenal gland of BALB/c mouse bearing rat AR42J cells at 0.37 MBq, iv after 2 hrs; type: ADME, organism-based, AR-42J; conditions: in vivo; procedure, shortened: as §1
Pancreas [11] = experiment: Biodistribution in pancreas of BALB/c mouse bearing rat AR42J cells at 0.37 MBq, iv after 2 hrs under cold condition; type: ADME, organism-based, AR-42J; conditions: in vivo; procedure, shortened: as §2
Liver [12] = experiment: Biodistribution in liver of BALB/c mouse bearing rat AR42J cells at 0.37 MBq, iv after 24 hrs; type: ADME, organism-based, AR-42J; conditions: in vivo; procedure, shortened: as §1
Kidney [13] = experiment: Biodistribution in kidney of BALB/c mouse bearing rat AR42J cells at 0.37 MBq, iv after 24 hrs; type: ADME, organism-based, AR-42J; conditions: in vivo; procedure, shortened: as §1
Stomach [14] = experiment: Biodistribution in stomach of BALB/c mouse bearing rat AR42J cells at 0.37 MBq, iv after 2 hrs under cold condition; type: ADME, organism-based, AR-42J; conditions: in vivo; procedure, shortened: as §2
Pancreas [15] = experiment: Biodistribution in pancreas of BALB/c mouse bearing rat AR42J cells at 0.37 MBq, iv after 6 hrs; type: ADME, organism-based, AR-42J; conditions: in vivo; procedure, shortened: as §1
Blood [16] = experiment: Biodistribution in blood of BALB/c mouse bearing rat AR42J cells at 0.37 MBq, iv after 2 hrs under cold condition; type: ADME, organism-based, AR-42J; conditions: in vivo; procedure, shortened: as §2
Stomach [17] = experiment: Biodistribution in stomach of BALB/c mouse bearing rat AR42J cells at 0.37 MBq, iv after 6 hrs; type: ADME, organism-based, AR-42J; conditions: in vivo; procedure, shortened: as §1
[18] = Biodistribution in adrenal gland of BALB/c mouse bearing rat AR42J cells at 0.37 MBq, iv after 24 hrs; type: ADME, organism-based, AR-42J; conditions: in vivo; procedure, shortened: as §1
Liver [19] = experiment: Biodistribution in liver of BALB/c mouse bearing rat AR42J cells at 0.37 MBq, iv after 2 hrs under cold condition; type: ADME, organism-based, AR-42J; conditions: in vivo; procedure, shortened: as §2
[20] = molecular target: Somatostatin receptor type 2 (Rattus norvegicus, UniProt P30680); experiment: Displacement of [111In]DOTA0,Tyr3]octreotide from SSTR2 receptor in rat AR42J cells; type: cell-based, AR-42J
Sequence of Somatostatin receptor type 2 (P30680 whole entry): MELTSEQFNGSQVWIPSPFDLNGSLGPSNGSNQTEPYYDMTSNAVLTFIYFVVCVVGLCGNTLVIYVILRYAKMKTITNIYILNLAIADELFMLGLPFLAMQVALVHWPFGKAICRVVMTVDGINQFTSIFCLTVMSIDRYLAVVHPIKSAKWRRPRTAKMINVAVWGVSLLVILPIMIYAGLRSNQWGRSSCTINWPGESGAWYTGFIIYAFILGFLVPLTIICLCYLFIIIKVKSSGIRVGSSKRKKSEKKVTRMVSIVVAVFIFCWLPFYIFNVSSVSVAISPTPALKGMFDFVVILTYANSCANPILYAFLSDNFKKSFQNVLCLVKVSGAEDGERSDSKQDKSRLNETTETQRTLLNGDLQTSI
Procedure, shortened: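 AR42J cells (DMEM, 10% FCS, 37 °C, 5% CO₂) seeded 8 × 10⁵/well and grown to confluence, washed with DMEM + 0.1% BSA. Incubated 3 h at 37 °C with [¹¹¹In-DOTA⁰,Tyr³]octreotide tracer (40 000 dpm) and unlabeled peptide at 0.1-300 nM. Washed twice; cell-bound activity γ-counted. IC₅₀ from fitted sigmoidal displacement curves with 95% CI.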

Stomach [21] = experiment: Biodistribution in stomach of BALB/c mouse bearing rat AR42J cells at 0.37 MBq, iv after 24 hrs; type: ADME, organism-based, AR-42J; conditions: in vivo; procedure, shortened: as §1
[22] = Biodistribution in tumor of BALB/c mouse bearing rat AR42J cells at 0.37 MBq, iv after 2 hrs; type: ADME, organism-based, Neoplasm, AR-42J; conditions: in vivo; procedure, shortened: as §1
[23] = Biodistribution in tumor of BALB/c mouse bearing rat AR42J cells at 0.37 MBq, iv after 2 hrs under cold condition; type: ADME, organism-based, Neoplasm, AR-42J; conditions: in vivo; procedure, shortened: as §2
Liver [24] = experiment: Biodistribution in liver of BALB/c mouse bearing rat AR42J cells at 0.37 MBq, iv after 2 hrs; type: ADME, organism-based, AR-42J; conditions: in vivo; procedure, shortened: as §1
Kidney [25] = experiment: Biodistribution in kidney of BALB/c mouse bearing rat AR42J cells at 0.37 MBq, iv after 2 hrs under cold condition; type: ADME, organism-based, AR-42J; conditions: in vivo; procedure, shortened: as §2
Stomach [26] = experiment: Biodistribution in stomach of BALB/c mouse bearing rat AR42J cells at 0.37 MBq, iv after 2 hrs; type: ADME, organism-based, AR-42J; conditions: in vivo; procedure, shortened: as §1
[27] = Octanol-water partition coefficient, log D at pH 7.4; type: physicochemical
Procedure, shortened: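 ¹¹¹In-labeled conjugate (~148 kBq) in PBS pH 7.4 mixed 1:1 with n-octanol and shaken 2 min. Phases separated by centrifugation (5 min, 250g); triplicate aliquots of each layer γ-counted. log D = log₁₀(octanol counts/aqueous counts), from at least two independent experiments.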

Kidney [28] = experiment: Biodistribution in kidney of BALB/c mouse bearing rat AR42J cells at 0.37 MBq, iv after 2 hrs; type: ADME, organism-based, AR-42J; conditions: in vivo; procedure, shortened: as §1
[29] = Biodistribution in adrenal gland of BALB/c mouse bearing rat AR42J cells at 0.37 MBq, iv after 6 hrs; type: ADME, organism-based, AR-42J; conditions: in vivo; procedure, shortened: as §1
Blood [30] = experiment: Biodistribution in blood of BALB/c mouse bearing rat AR42J cells at 0.37 MBq, iv after 2 hrs; type: ADME, organism-based, AR-42J; conditions: in vivo; procedure, shortened: as §1

Drug uptake (Blood [1]): 0.04 % ID/g | Drug uptake (Liver [2]): 0.22 % ID/g | Drug uptake (Pancreas [3]): 0.17 % ID/g | Drug uptake [4]: 10.75 % ID/g | Drug uptake (Kidney [5]): 10.96 % ID/g | Drug uptake (Pancreas [6]): 2.92 % ID/g | Drug uptake [7]: 2.38 % ID/g | Drug uptake [8]: 21.32 % ID/g | Drug uptake (Blood [9]): 0.13 % ID/g | Drug uptake [10]: 1.86 % ID/g | Drug uptake (Pancreas [11]): 1.07 % ID/g | Drug uptake (Liver [12]): 0.09 % ID/g | Drug uptake (Kidney [13]): 2.53 % ID/g | Drug uptake (Stomach [14]): 2.16 % ID/g | Drug uptake (Pancreas [15]): 0.63 % ID/g | Drug uptake (Blood [16]): 3.46 % ID/g | Drug uptake (Stomach [17]): 6.11 % ID/g | Drug uptake [18]: 0.63 % ID/g | Drug uptake (Liver [19]): 3.61 % ID/g | IC50 [20]: 1.32 nM | Drug uptake (Stomach [21]): 2.83 % ID/g | Drug uptake [22]: 42.33 % ID/g | Drug uptake [23]: 4.82 % ID/g | Drug uptake (Liver [24]): 0.52 % ID/g | Drug uptake (Kidney [25]): 62.74 % ID/g | Drug uptake (Stomach [26]): 7.54 % ID/g | logD [27]: -2.2 | Drug uptake (Kidney [28]): 54.19 % ID/g | Drug uptake [29]: 0.78 % ID/g | Drug uptake (Blood [30]): 0.27 % ID/g
SMILES: C[C@@H](O)[C@@H]1NC(=O)[C@H](CCCCN)NC(=O)[C@@H](Cc2c[nH]c3ccccc23)NC(=O)[C@H](Cc2ccc(O)cc2)NC(=O)[C@@H](NC(=O)[C@@H](Cc2ccccc2)NC(=O)CCCCCn2cc(COc3cccc(C(=O)NS(=O)(=O)CCNC(=O)CN4CCN(CC(=O)O)CCN(CC(=O)O)CCN(CC(=O)O)CC4)c3)nn2)CSSC[C@@H](C(=O)N[C@H](CO)[C@@H](C)O)NC1=O

logD [27]: -3.59
SMILES: C[C@@H](O)[C@@H]1NC(=O)[C@H](CCCCN)NC(=O)[C@@H](Cc2c[nH]c3ccccc23)NC(=O)[C@H](Cc2ccc(O)cc2)NC(=O)[C@@H](NC(=O)[C@@H](Cc2ccccc2)NC(=O)CCCCCn2cc(CO)nn2)CSSC[C@@H](C(=O)N[C@H](CO)[C@@H](C)O)NC1=O
